Data published in PubChem BioAssay AID719 (SRMLSC, 2007).
In all, about 85,000 compounds went through this assay and about 940 (1.1%) were called active. The full list was thinned out, with actives kept by preference. Values without a mark were called inactive.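 How the source made its calls: active means viability at or below 50% in the single dose screen; inactive means viability above 50%.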

experiment: antiproliferative effect on LL 47 fibroblasts – human, LL 47 cells, CellTiter-Glo luminescence, primary screen (AID 719); conditions: LL 47 human lung fibroblast viability, ATP luminescence; at 10 µM; active compounds read low;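 further: compound exposure lasted 72 h before the ATP readout; 100% = median luminescence of untreated cell-only wells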
Outline: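 Benchmarks: Cell-only wells, no compound | Test system: LL 47 human lung fibroblasts, passage 12 or lower | Input: 1,150 cells/well | Measured by: CellTiter-Glo luminescence measuring cellular ATP | Medium: IMEM, 15% FBS supplement | Schedule: Overnight attachment after seeding, then 72 h compound exposure at 37 °C | Doses: Compound addition at 0.1% DMSO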

SMILES | viability
CC(=O)Oc1ccc(NC(=O)CCC2CCCCC2)c(C(=O)O)c1 | 93.2%
CC(OC(=O)CN1C(=O)C2CCCCC2C1=O)C(=O)Nc1ncc(Cl)cc1Cl (stereo not given) | 98.2%
COC(=O)C1=C(C(=O)OC)C2(OC1c1ccc(Br)cc1)C(=O)c1ccccc1C2=O (stereo not given) | 105%
COc1ccc(-c2cc(C(F)(F)F)nc(NCc3cccnc3)n2)cc1 | 87.3%
CC1=CC(C)(C)Nc2ccc(OC(=O)C(Cc3ccccc3)N3C(=O)C4CCCCC4C3=O)cc21 (stereo not given) | 94.3%
Cc1cc(=O)oc2cc(NC(=O)C3CC(=O)N(Cc4ccccc4)C3)ccc12 (stereo not given) | 103%
CCOc1ccc(Cn2nnc(C(=O)NCc3ccccc3)c2N)cc1 | 84.8%
COC(=O)c1cccc(-n2[nH]nnc2=S)c1 | 102%
CC[C@]1(O)CC2CN(CCc3c([nH]c4ccccc34)[C@@](C(=O)OC)(c3cc4c(cc3OC)N(C=O)[C@H]3[C@@](O)(C(=O)OC)[C@H](OC(C)=O)[C@]5(CC)C=CCN6CC[C@]43[C@@H]65)C2)C1 (stereo not given in full) | 44.6% (active)
Cc1cccc(N2CCN(C(=O)c3cnn4c(C(F)F)cc(-c5ccccc5)nc34)CC2)c1C | 87.9%
C=CCn1c(SCc2c(C)noc2C)nc2sc3c(c2c1=O)CCC(C)C3 (stereo not given) | 47.2% (active)
CCCCC(C(=O)OCC(=O)c1ccc(OC)cc1)N1C(=O)c2ccccc2C1=O (stereo not given) | 93.2%
O=C(NCc1ccccc1)C1CCCN(S(=O)(=O)c2cccs2)C1 (stereo not given) | 94.6%
COc1ccc(-c2nnc(SCc3cccnc3)o2)cc1 | 105%
CCN(CC)C(=O)CSc1nnc(-c2cccc(OC)c2)o1 | 101%
CCCc1nc(NCc2ccc3c(c2)OCO3)c2nnn(Cc3ccccc3Cl)c2n1 | 23.2% (active)
CCOc1cc(NC(=O)c2ccco2)c(OCC)cc1NC(=O)COc1ccccc1 | 99.7%
Cc1nc(SCC(=O)Nc2cc(C)on2)c2c(C)c(C)sc2n1 | 99.4%
N=c1c2c3c(sc2nc2n1CCCCC2)CCCC3 | 102%
O=C(Cn1c(=O)sc2ccccc21)Nc1nc2c(s1)CCCC2 | 100%

SMILES | viability
CCOC(=O)c1sc(NC(=O)c2ccncc2)nc1C | 98.9%
COc1ccc(N(CC(=O)NC2CCCCC2)C(=O)CNC(=O)c2ccco2)c(OC)c1 | 96.4%
CC1(C)CCc2nc(SCc3ccccc3)c(C#N)cc2C1 | 95.3%
Oc1c(CN2CCN(c3ccc(F)cc3)CC2)cc(Cl)c2cccnc12 | 22.4% (active)
Cc1ccc(-n2c(SCC(=O)Nc3ccc4c(c3)OCO4)nnc2-c2ccoc2C)cc1 | 99%
CCN1CCc2c(C#N)c(NCc3ccccc3)nc(NCCO)c2C1 | 86.2%
CCOc1ccc(S(=O)(=O)Nc2ccc(S(=O)(=O)Nc3cc(OC)ccc3OC)cc2)cc1 | 105%
Cc1cc(C(=O)OC(C)C(=O)Nc2cccc(S(=O)(=O)N3CCOCC3)c2)c(C)o1 (stereo not given) | 30.6% (active)
C/C(=N\NC(=O)c1nc(C)cc(C)n1)c1ccccc1 | 106%
O=C(Cc1cccc2ccccc12)Nc1ccc2oc(-c3ccccc3)nc2c1 | 99%
O=C(NCc1cccnc1)Nc1ccccc1F | 96.7%
CCOc1cc(NC(=O)c2cnccn2)c(OCC)cc1NC(=O)c1ccc(C)cc1 | 97.9%
Nc1nonc1-c1nc2ccccc2n1CCC(=O)O | 104%
O=C(c1ccccc1Oc1ccccc1)N1CCN(c2ccc(F)cc2)CC1 | 99.7%
COC(=O)c1cc(OC)ccc1-c1ccc(OC)cc1 | 90.1%
CC(=O)CCS(=O)(=O)c1ccc(C)c(C)c1 | 32.5% (active)
Cc1cc(C)c2c(n1)nn1c(N3CCN(c4cccc(Cl)c4)CC3)cc(C)nc21 | 36.8% (active)
CCCn1c(C(Cc2ccccc2)NC(=O)COC)nc2ccccc21 (stereo not given) | 93.2%
CC(=O)c1cccc(NC(=O)Nc2ccc(C)cc2)c1 | 109%
Cc1cc(Cl)c(S(=O)(=O)N(C)C)cc1OCC(N)=O | 101%

SMILES | viability
COCCn1c(SCc2nnc(-c3ccc(OC)c(OC)c3)o2)nc2sc3c(c2c1=O)CCC3 | 99.8%
Cc1ccc(Nc2nnc(SCc3ccccc3)s2)cc1 | 102%
Cn1c2ccccc2c2c(C(=O)N3CCN(c4ccc(F)cc4)CC3)cn(C3CCCC3)c(=O)c21 | 85.9%
CCOc1ccc(Nc2oc(Cc3ccccc3)nc2C#N)cc1 | 99.8%
Cc1nc(NC(=O)C2CCCCC2)sc1C | 108%
O=C(NCCCn1ccnc1)Nc1ccc(Cl)cc1Cl | 102%
COc1cccc2sc(Nc3nc(C)c(C(C)=O)s3)nc12 | 26.9% (active)
CCOc1cccc(-n2nnnc2-c2ccc(OC)cc2)c1 | 47.7% (active)
CCn1c(=O)c(=O)n(CC)c2cc(S(=O)(=O)N3CCc4ccccc43)ccc21 | 70.5%
Cc1nn(Cc2ccccc2)c2c1C(c1ccccc1)C(C#N)=C(N)O2 (stereo not given) | 98.6%
COc1cccc2cc(C(=O)N3CCN(C(=O)c4ccccc4)CC3)c(=O)oc12 | 92.4%
COc1ccc(C(=O)Nc2ccc3c(c2)OCO3)cc1OC | 100%
Cc1cc(O)cc(O)c1C(=O)Cc1cnn(-c2ccccc2)c1 | 98.6%
Cc1cc2c(c(=O)n1Cc1ccco1)C(c1ccccc1)C(C#N)=C(N)O2 (stereo not given) | 107%
O=c1c2ccccc2nc(N/N=C/c2ccccc2)n1O | 99.1%
O=C(/C=C/NNC(=O)c1cccc(Br)c1)c1ccccc1 | 80.9%
Cc1nc(SCC(=O)Nc2cc(C)on2)c2c3c(sc2n1)CCCC3 | 94.8%
Cc1ccc(-n2c(SCC(=O)Nc3ccc4c(c3)OCO4)nnc2-c2ccccn2)cc1 | 42.1% (active)
CCCc1[nH]nc2c1C(c1ccc(Br)s1)C(C#N)=C(N)O2 (stereo not given) | 33.5% (active)
CCOc1cc(N2CCOCC2)c(OCC)cc1NC(=O)COc1cccc2cccnc12 | 31% (active)
